Nine compounds from ChEMBL document CHEMBL1152990, “The mechanism of action of beta-D-2'-deoxy-2'-fluoro-2'-C-methylcytidine involves a second metabolic pathway leading to beta-D-2'-deoxy-2'-fluoro-2'-C-methyluridine 5'-triphosphate, a potent inhibitor of the hepatitis C virus RNA-dependent RNA polymerase” (Antimicrob Agents Chemother, 2008) can be followed below.

Data set [1] deals with Huh-7. Briefly: Ratio of Kcat to Km for cloned NDPK in human HuH7 cells assessed as formation of […] triphosphate by spectrophotometry. Type of data set: cell-based.
Data set [2] has as its system C[C@@]1(F)[C@H](O)[C@@H](COP(=O)(O)OP(=O)(O)OP(=O)(O)O)O[C@H]1n1ccc(=O)[nH]c1=O. Briefly: (§1) Activity of HCV NS5B polymerase S282T mutant. The settings on record: Hepacivirus hominis. The essentials: (§2)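 Recombinant HCV NS5B S282T (21-aa C-terminally truncated, E. coli-expressed, metal-affinity purified) in a de novo steady-state RNA synthesis assay on an unprimed minus-IRES RNA template. Run at 27°C in 50 mM HEPES pH 7.5 with 5 mM MgCl2 and 2 mM DTT. For the CTP analog, UTP/GTP/ATP were fixed at 10/100/100 μM while 32P-CTP and the inhibitor were varied. For the UTP analog, CTP/ATP/GTP were fixed at 10/100/100 μM while 32P-UTP and the inhibitor were varied.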

Data set [3] relates to C[C@@]1(F)[C@H](O)[C@@H](COP(=O)(O)OP(=O)(O)OP(=O)(O)O)O[C@H]1n1ccc(N)nc1=O. The description is as §1. As to conditions: Hepacivirus hominis. The essentials:
as §2

Data set [4] has as its system C[C@@]1(F)[C@H](O)[C@@H](CO)O[C@H]1n1ccc(N)nc1=O. Briefly: Ratio of Kcat to Km for cloned 2'-deoxycytidine kinase in human HepG2 cells assessed as formation of formation of […] monophosphate by spectrophotometry. Format: cell-based.
The test system of data set [5] is Hepacivirus hominis. The data set can be described thus: Ratio of Ki to Km for wild type HCV NS5B polymerase. The essentials:
(§3)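 De novo RNA synthesis by NS5B lacking 21 C-terminal residues, in 50 mM HEPES pH 7.5 with 5 mM MgCl2 and 2 mM DTT at 27°C. Template was unprimed minus-IRES RNA, 2.8 μg each of enzyme and template. CTP 10 μM, ATP and GTP 100 μM; 32P-UTP and inhibitor were varied. Aliquots were quenched with EDTA/NaCl/citrate.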

Data set [6] concerns RNA-directed RNA polymerase (Hepacivirus hominis), O39930 [S282T]. The data set can be described thus: Ratio of Ki to Km for HCV NS5B polymerase S282T mutant. The essentials: as §2
Data set [7] has as its system Hepacivirus hominis. The data set can be described thus: Fold resistance, ratio of Ki/Km for HCV NS5B polymerase S282T mutant to Ki/Km for wild type HCV NS5B polymerase. In a few lines:
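Ki and Km were measured for wild-type and S282T NS5B (C-terminal Δ21) by steady-state de novo RNA synthesis. Conditions were an unprimed minus-IRES template, 27°C, 50 mM HEPES pH 7.5, 5 mM MgCl2, 2 mM DTT, and varied 32P-labelled natural NTP with varied inhibitor. Fold resistance = (Ki/Km mutant)/(Ki/Km wild type).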

The test system of data set [8] is Huh-7. The data set can be described thus: Ratio of Kcat to Km for cloned NDPK in human HuH7 cells assessed as formation of RO2433 triphosphate by spectrophotometry. Format: cell-based. In a few lines: (§4)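 Recombinant human kinase read out by PK/LDH coupling, following NADH oxidation at 340 nm. Rates were measured over varied substrate levels and fitted for steady-state parameters.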

Data set [9] has as its target Creatine kinase B-type (Homo sapiens) (UniProt P12277). The data set can be described thus: Activity of human creatine kinase isoform BB assessed as formation of RO2433 triphosphate at 200 uM.
The species entered for another data set is Homo sapiens. Briefly: Activity of human creatine kinase isoform MB assessed as formation of RO2433 triphosphate at 200 uM.
The target in data set [10] is Creatine kinase M-type (Homo sapiens) (UniProt P06732). Briefly: Activity of human creatine kinase isoform MM assessed as formation of RO2433 triphosphate at 200 uM.
Chain of Creatine kinase M-type (Homo sapiens) (P06732 whole entry, canonical isoform): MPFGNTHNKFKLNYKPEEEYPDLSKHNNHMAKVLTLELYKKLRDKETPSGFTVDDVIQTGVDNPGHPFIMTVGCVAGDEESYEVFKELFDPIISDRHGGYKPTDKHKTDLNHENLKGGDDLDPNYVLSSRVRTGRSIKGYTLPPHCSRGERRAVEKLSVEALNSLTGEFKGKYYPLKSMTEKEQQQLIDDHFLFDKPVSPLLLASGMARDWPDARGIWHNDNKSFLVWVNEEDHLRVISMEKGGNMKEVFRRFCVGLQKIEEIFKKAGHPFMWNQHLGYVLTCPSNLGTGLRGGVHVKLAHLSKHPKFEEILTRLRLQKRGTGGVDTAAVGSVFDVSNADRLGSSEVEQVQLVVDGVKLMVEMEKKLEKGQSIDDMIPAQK
Data set [11] addresses T1, Phosphoglycerate kinase (Saccharomyces cerevisiae S288c) (UniProt P00560).
T1 sequence (whole entry): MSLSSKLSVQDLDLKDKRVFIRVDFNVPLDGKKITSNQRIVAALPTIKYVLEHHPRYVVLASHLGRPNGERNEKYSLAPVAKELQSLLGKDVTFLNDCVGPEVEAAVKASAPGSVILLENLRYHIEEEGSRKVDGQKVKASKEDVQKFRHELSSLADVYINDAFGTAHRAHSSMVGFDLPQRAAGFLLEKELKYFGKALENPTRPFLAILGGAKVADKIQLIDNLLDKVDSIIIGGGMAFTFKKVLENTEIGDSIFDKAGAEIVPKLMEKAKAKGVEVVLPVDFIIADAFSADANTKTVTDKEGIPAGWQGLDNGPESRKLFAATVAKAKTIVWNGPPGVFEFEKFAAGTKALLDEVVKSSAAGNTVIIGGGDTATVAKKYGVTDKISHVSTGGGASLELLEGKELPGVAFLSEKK
The data set can be described thus: Activity of yeast 3-phosphoglycerate kinase assessed as formation of RO2433 triphosphate at 200 uM.

The subject of data set [12] is Huh-7. The data set can be described thus: Activity of cloned NDPK in human HuH7 cells assessed as formation of uridine triphosphate by spectrophotometry. Format: cell-based. In a few lines:
as §4

In data set [13] the test system is Huh-7. The data set can be described thus: Ratio of Kcat to Km for cloned NDPK in human HuH7 cells assessed as formation of uridine triphosphate by spectrophotometry. Format: cell-based. The essentials: as §4
Data set [14] deals with Hepacivirus hominis. Briefly: Activity of wild type HCV NS5B polymerase. In a few lines: as §3
Data set [15] has as its system Hepatitis C virus. The data set can be described thus: Antiviral activity against wild type HCV infected in human HuH7 cells assessed as inhibition of viral RNA replication after 4 days by replicon assay in absence of DCTD inhibitor zedularine. The settings on record: Hepacivirus hominis; Huh-7. Type of data set: functional. In a few lines:
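Clone A Huh-7 replicon cells at 1,500 cells/well, without G418. Threefold serial compound dilutions were given with or without 100 μM zebularine, for 4 days at 37°C in 5% CO2. Replicon RNA was quantified by single-step multiplex RT-PCR, and activity was taken as ΔCT relative to the no-drug control.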
(A replicon is a self-replicating genome or part of one, used to study replication in cells.)

The test system of data set [16] is Hepatitis C virus. The data set can be described thus: Antiviral activity against HCV harboring NS5B polymerase S282T mutation infected in human HuH7 cells assessed as inhibition of viral RNA replication after 4 days by replicon assay in absence of DCTD inhibitor zedularine. Format: functional. The settings on record: Hepacivirus hominis; Huh-7. In a few lines: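 Huh-7 clone A subgenomic replicon cells carrying NS5B S282T (selected by serial passage with 2′-C-methyladenosine) were seeded at 1,500 cells/well without G418. Threefold compound dilutions were added alone or with 100 μM zebularine, followed by 4 days at 37°C, 5% CO2. Replicon RNA was quantified by single-step multiplex RT-PCR, and activity was taken as ΔCT versus the no-drug control to give EC90.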

Data set [17] deals with T2, Uridine-cytidine kinase 1 (Homo sapiens) (UniProt Q9HA47).
T2 sequence (whole entry): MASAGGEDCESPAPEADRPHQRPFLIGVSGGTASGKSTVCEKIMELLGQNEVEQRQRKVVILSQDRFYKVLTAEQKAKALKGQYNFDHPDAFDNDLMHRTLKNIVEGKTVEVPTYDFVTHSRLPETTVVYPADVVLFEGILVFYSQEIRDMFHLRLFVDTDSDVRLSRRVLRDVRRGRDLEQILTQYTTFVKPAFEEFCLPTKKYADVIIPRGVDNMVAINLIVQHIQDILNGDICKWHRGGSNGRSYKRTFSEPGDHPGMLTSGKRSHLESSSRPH
Briefly: Activity of cloned uridine-cytidine kinase 1 in human HuH7 cells up to 1 mM. Type of data set: cell-based. As to conditions: Huh-7.

Data set [18] addresses Deoxycytidine kinase (Homo sapiens) (UniProt P27707). The data set can be described thus: Activity of cloned deoxycytidine kinase in human HepG2 cells up to 1 mM. Type of data set: cell-based.
Data set [19] concerns the target T3, Thymidine kinase, cytosolic (Homo sapiens) (UniProt P04183).
T3 sequence (whole entry): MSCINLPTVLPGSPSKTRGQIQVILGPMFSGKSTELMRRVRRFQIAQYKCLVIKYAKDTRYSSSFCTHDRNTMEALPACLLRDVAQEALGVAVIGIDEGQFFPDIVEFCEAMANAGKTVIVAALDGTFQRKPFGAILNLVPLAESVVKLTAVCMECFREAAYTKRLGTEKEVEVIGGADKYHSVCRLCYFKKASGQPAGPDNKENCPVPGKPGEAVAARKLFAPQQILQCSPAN
The data set can be described thus: Activity of thymidine kinase 1 up to 1 mM.

The target in data set [20] is T4, Thymidine kinase 2, mitochondrial (Homo sapiens) (UniProt O00142).
T4 sequence (whole entry): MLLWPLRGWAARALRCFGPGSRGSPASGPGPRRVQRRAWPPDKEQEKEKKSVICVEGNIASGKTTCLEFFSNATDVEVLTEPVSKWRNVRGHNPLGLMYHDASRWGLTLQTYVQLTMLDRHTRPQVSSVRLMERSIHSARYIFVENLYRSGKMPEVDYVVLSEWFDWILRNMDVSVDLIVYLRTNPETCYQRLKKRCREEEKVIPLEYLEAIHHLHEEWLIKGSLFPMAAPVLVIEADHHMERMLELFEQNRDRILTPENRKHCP
The data set can be described thus: Activity of thymidine kinase 2 up to 1 mM.

Calls of active or inactive are those of the source. No cut-off for these calls is given here.

Chain of Deoxycytidine kinase (Homo sapiens) (P27707 whole entry, looked up): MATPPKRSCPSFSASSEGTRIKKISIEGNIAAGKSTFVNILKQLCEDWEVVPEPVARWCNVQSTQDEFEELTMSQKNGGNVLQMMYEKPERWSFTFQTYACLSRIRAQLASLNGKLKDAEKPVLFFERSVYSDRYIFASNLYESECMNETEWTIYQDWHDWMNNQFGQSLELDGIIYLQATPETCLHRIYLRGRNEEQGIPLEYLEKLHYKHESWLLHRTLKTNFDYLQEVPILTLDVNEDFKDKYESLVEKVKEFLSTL
Chain of Deoxycytidine kinase (Homo sapiens), P27707 (P27707 whole entry): as the sequence (P27707 whole entry, looked up) above
Chain of Creatine kinase B-type (Homo sapiens) (P12277 whole entry, canonical isoform): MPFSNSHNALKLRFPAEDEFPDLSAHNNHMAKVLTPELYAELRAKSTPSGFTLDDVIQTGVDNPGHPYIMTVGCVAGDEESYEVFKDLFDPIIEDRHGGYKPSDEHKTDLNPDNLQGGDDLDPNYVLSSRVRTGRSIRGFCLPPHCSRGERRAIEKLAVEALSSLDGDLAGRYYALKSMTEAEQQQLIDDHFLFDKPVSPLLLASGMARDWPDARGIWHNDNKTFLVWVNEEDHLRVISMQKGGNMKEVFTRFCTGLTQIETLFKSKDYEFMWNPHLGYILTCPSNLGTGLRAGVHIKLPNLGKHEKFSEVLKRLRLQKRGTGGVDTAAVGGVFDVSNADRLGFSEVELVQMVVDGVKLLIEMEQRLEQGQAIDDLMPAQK

`C[C@@]1(F)[C@H](O)[C@@H](COP(=O)(O)OP(=O)(O)O)O[C@H]1n1ccc(N)nc1=O`: the kcat/Km in the data set with Huh-7 [1] was 15000 M⁻¹ s⁻¹.

Turning to “RNA-directed RNA polymerase (Hepacivirus hominis), O39930 S282T”, the results for the Km in [2] and in data set [3] were 0.15 µM and 0.052 µM, respectively.

As for “Deoxycytidine kinase (Homo sapiens), P27707”, in [4], the kcat/Km is 1.9 ×10⁻⁴ /µM/s.

In the case of `C[C@@]1(F)[C@H](O)[C@@H](COP(=O)(O)OP(=O)(O)OP(=O)(O)O)O[C@H]1n1ccc(=O)[nH]c1=O`, the Ki/Km in the data set with Hepacivirus hominis [5] was determined as 6.2; in data set [6], 147. In the data set with Hepacivirus hominis [7], the Ratio turned out to be 23.7.

As to `C[C@@]1(F)[C@H](O)[C@@H](COP(=O)(O)OP(=O)(O)O)O[C@H]1n1ccc(=O)[nH]c1=O`, the kcat/Km in the data set on Huh-7 [8] was 46000 M⁻¹ s⁻¹. In addition, the outcome (in data set [9]; in the data set filed under Homo sapiens; in data set [10]; in data set [11]) was inactive.

For the compound `O=c1ccn([C@@H]2O[C@H](COP(=O)(O)OP(=O)(O)O)[C@@H](O)[C@H]2O)c(=O)[nH]1`, in the data set on Huh-7 [12], the Km – broadly, the concentration of substrate that gives half-maximal velocity – was found to be 156 µM and the kcat (as a rule, the maximal rate divided by the concentration of active sites) was 145 s⁻¹. Moreover, the kcat/Km in the data set with Huh-7 [13] stood at 930000 M⁻¹ s⁻¹.

Regarding `C[C@@]1(F)[C@H](O)[C@@H](COP(=O)(O)OP(=O)(O)OP(=O)(O)O)O[C@H]1n1ccc(N)nc1=O`, the Km with Hepacivirus hominis [14] came out at 0.074 µM. Besides, the Ki/Km is 0.8 in the data set with Hepacivirus hominis [5] and 6 in [6]. Besides, the Ratio in the data set with Hepacivirus hominis [7] was 7.5.

`C[C@@]1(F)[C@H](O)[C@@H](COP(=O)(O)O)O[C@H]1n1ccc(=O)[nH]c1=O`: the outcome in the data set with Hepatitis C virus [15] and in the data set on Hepatitis C virus [16] was Active.

Consider `C[C@@]1(F)[C@H](O)[C@@H](CO)O[C@H]1n1ccc(=O)[nH]c1=O`, for which the result in data set [17], in data set [18], in [19] and in data set [20] was inactive.
